Data taken from ChEMBL document CHEMBL3352243, “Ligand-based virtual screening identifies a family of selective cannabinoid receptor 2 agonists” (Bioorg Med Chem, 2015).
In brackets after ≈: the same amount, converted by molar mass. Blank lines part the entries; values can stand above or below the compound they belong to.

Columns and labels:
Cannabinoid receptor 2 [1] = target: T1, Cannabinoid receptor 2 (Homo sapiens, UniProt P34972); experiment: Agonist activity at human CB2R expressed in CHO cells assessed as reduction in forskolin-induced cAMP accumulation by beta-galactosidase based complementation immunoassay; assay type: functional, cell-based
Method in brief: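 hCB2R CHO-K1 cells plated overnight at 37 °C, 5% CO2; anti-cAMP antibody added, then compound (final 0.2% DMSO) with 20 μM forskolin for 30 min at 37 °C. Lysis/substrate 1 h, then EA detection reagent 3 h at room temperature; luminescence read and normalised to forskolin+solvent wells (100%). EC50 by 4-parameter nonlinear fit of pooled 3–4 independent experiments.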
Target sequence in this assay (P34972 whole entry): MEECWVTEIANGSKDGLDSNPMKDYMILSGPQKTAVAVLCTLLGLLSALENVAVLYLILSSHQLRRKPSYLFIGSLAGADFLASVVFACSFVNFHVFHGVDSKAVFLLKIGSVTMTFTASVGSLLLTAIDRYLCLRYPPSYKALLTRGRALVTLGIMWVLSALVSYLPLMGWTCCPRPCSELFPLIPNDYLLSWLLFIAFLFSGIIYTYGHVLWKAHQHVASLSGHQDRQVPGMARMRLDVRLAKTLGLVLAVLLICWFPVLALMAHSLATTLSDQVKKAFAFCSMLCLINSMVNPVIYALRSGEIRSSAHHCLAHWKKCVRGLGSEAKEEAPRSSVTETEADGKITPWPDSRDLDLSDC

Cannabinoid receptor 2 [2] = target: T1, Cannabinoid receptor 2; experiment: Agonist activity at human CB2R expressed in CHO cells assessed as reduction in forskolin-induced cAMP accumulation at 1 uM by beta-galactosidase based complementation immunoassay; design: reference not given here
Target sequence in this assay (P34972 whole entry, looked up): as the sequence (P34972 whole entry) above

Cannabinoid receptor 2 [3] = target: T1, Cannabinoid receptor 2; experiment: Agonist activity at human CB2R expressed in CHO cells assessed as reduction in forskolin-induced cAMP accumulation at 3 uM by beta-galactosidase based complementation immunoassay; assay type: functional, cell-based; design: reference not given here
Method in brief: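 CHO-K1 cells expressing hCB2R, 15,000 per well, incubated overnight at 37 °C, 5% CO2, then anti-cAMP antibody added. Test agent at single concentration with 20 μM forskolin (0.2% DMSO final), 30 min at 37 °C. Lysis/substrate 1 h, then EA reagent 3 h, both at rt in the dark; luminescence read and expressed as % of forskolin+solvent control wells.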
Target sequence in this assay (P34972 whole entry): as above

Cannabinoid receptor 1 [4] = target: T2, Cannabinoid receptor 1 (Homo sapiens, UniProt P21554); experiment: Agonist activity at human CB1R expressed in CHO cells assessed as reduction in forskolin-induced cAMP accumulation by beta-galactosidase based complementation immunoassay; assay type: functional, cell-based
T2 sequence (P21554 whole entry): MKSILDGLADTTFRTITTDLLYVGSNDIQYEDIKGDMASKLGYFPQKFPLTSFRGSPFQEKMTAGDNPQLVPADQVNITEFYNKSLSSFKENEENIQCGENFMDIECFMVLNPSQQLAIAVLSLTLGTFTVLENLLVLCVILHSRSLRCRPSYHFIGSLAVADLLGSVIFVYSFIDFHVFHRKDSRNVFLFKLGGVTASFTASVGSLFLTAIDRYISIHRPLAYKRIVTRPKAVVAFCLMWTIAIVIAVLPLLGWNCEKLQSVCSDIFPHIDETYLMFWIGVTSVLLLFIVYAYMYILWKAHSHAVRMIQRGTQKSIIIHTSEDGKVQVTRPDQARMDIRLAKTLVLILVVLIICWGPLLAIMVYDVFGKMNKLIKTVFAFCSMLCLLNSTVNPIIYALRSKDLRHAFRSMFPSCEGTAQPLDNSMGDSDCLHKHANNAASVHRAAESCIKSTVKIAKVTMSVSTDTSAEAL
Method in brief: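 CHO-K1 cells expressing hCB1R, 15,000 per well, incubated overnight at 37 °C, 5% CO2, then given anti-cAMP antibody. Compounds were added with 20 μM forskolin (final DMSO 0.2%) for 30 min at 37 °C. Lysis/substrate step 1 h and EA detection 3 h, both at rt in the dark, then luminescence read.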

Liver = experiment: Half life in mouse liver microsomes in presence of NADPH by LC-MS/MS method; assay type: ADME
Method in brief: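 Mouse liver microsomes incubated with compound at 37 °C with NADPH. Reactions stopped with methanol containing internal standard, centrifuged, supernatant analysed by LC–MS/MS.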

Cannabinoid receptor 2 [5] = target: T1, Cannabinoid receptor 2; experiment: Displacement of [3H]WIN-55212-2 from human CB2R expressed in CHO cells; assay type: cell-based
Method in brief: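 Membranes from CHO cells expressing hCB2R incubated with test compound and tritiated WIN-55212 (0.8 nM), 2 h, 37 °C. Non-specific binding defined with 5 μM WIN-55212. Scintillation counting of bound ligand; Ki via Cheng–Prusoff with radioligand Kd; duplicate.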
Target sequence in this assay (P34972 whole entry): as the sequence (P34972 whole entry) above

Cannabinoid receptor 1 [6] = target: T2, Cannabinoid receptor 1; experiment: Displacement of [3H]CP55940 from human CB1R expressed in CHO cells; assay type: cell-based
Method in brief: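 Membranes from CHO cells expressing hCB1R incubated with test compound and [3H]CP 55,940 (0.5 nM) for 2 h at 37 °C. Non-specific binding defined with 10 μM WIN-55212. Bound radioligand measured by scintillation counting. Ki from Cheng–Prusoff using radioligand Kd; run in duplicate.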

[7] = Aqueous kinetic solubility of the compound at pH 7 at 37 degC by turbidimetric assay; assay type: physicochemical; details: read-out: Kinetic_solubility
Method in brief: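 Turbidimetric method: DMSO dilutions added to phosphate-buffered saline pH 7.4 at final 1, 3, 10, 30, 100 μM (1% DMSO), 7 replicates per concentration. Incubated 2 h at 37 °C, then absorbance read at 620 nm. Value is the mid-point of the precipitation range between upper and lower solubility limits.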

EC50 (Cannabinoid receptor 2 [1]): > 3000 nM
SMILES: N#Cc1ccccc1CSc1nnc2c(n1)[nH]c1cc(Br)ccc12

EC50 (Cannabinoid receptor 2 [1]): > 3000 nM
SMILES: Cc1ccc(-c2cccc3[nH]c4nc(SCc5ccccc5C#N)nnc4c23)cc1

EC50 (Cannabinoid receptor 2 [1]): > 3000 nM
SMILES: Cc1ccc(S(=O)(=O)n2c3ccccc3c3nnc(SCc4ccccc4C#N)nc32)cc1

Activity (Cannabinoid receptor 2 [2]): 108% | Activity (Cannabinoid receptor 2 [3]): 138%
SMILES: CCCCCCSC1=C(C#N)C(c2ccc(Cl)cc2)NC(=O)N1 (stereo not drawn)

SMILES: c1ccc(CSc2nnc3c(n2)[nH]c2ccccc23)cc1
EC50 (Cannabinoid receptor 2 [1]): 10000 nM | EC50 (Cannabinoid receptor 1 [4]): > 30000 nM

EC50 (Cannabinoid receptor 2 [1]): > 3000 nM
SMILES: c1ccc2c(c1)[nH]c1nc(SCC3CCCCC3)nnc12

Activity (Cannabinoid receptor 2 [2]): 102% | Activity (Cannabinoid receptor 2 [3]): 76%
SMILES: CCCCCCSc1nnc2c(n1)[nH]c1ccccc12

SMILES: N#Cc1ccccc1C[S+]([O-])c1nnc2c(n1)[nH]c1ccccc12 (stereo not drawn)
EC50 (Cannabinoid receptor 2 [1]): 3550 nM

SMILES: O=[N+]([O-])c1ccc(CSc2nnc3c(n2)[nH]c2ccccc23)cc1
EC50 (Cannabinoid receptor 2 [1]): 617 nM

SMILES: N#Cc1ccccc1CSc1nnc2c3ccccc3n(C(=O)C3CC3)c2n1
t1/2 (Liver): < 5 min | EC50 (Cannabinoid receptor 2 [1]): 181 nM

SMILES: N#Cc1ccccc1CSc1nnc2c3ccccc3n(S(=O)(=O)c3ccccc3)c2n1
t1/2 (Liver): < 5 min | EC50 (Cannabinoid receptor 2 [1]): 76 nM

EC50 (Cannabinoid receptor 2 [1]): > 3000 nM
SMILES: CCOC(=O)c1ccccc1CSc1nnc2c(n1)[nH]c1ccccc12

SMILES: N#Cc1cccc(CSc2nnc3c(n2)[nH]c2ccccc23)c1
EC50 (Cannabinoid receptor 2 [1]): 6450 nM | EC50 (Cannabinoid receptor 1 [4]): > 30000 nM

Activity (Cannabinoid receptor 2 [2]): 98.2% | Activity (Cannabinoid receptor 2 [3]): 119%
SMILES: CCCCCCSC1=C(C#N)C(c2ccccc2Cl)NC(=O)N1 (stereo not drawn)

SMILES: O=[N+]([O-])c1ccccc1CSc1nnc2c(n1)[nH]c1ccccc12
Ki (Cannabinoid receptor 2 [5]): 155 nM | t1/2 (Liver): 43 min | EC50 (Cannabinoid receptor 2 [1]): 33 nM | Ki (Cannabinoid receptor 1 [6]): > 60000 nM | EC50 (Cannabinoid receptor 1 [4]): > 30000 nM

SMILES: Fc1ccccc1CSc1nnc2c3ccccc3n(Cc3ccccc3)c2n1
Ki (Cannabinoid receptor 2 [5]): 215 nM | EC50 (Cannabinoid receptor 2 [1]): 850 nM | Ki (Cannabinoid receptor 1 [6]): 275 nM

SMILES: O=C(O)c1ccccc1CSc1nnc2c(n1)[nH]c1ccccc12
EC50 (Cannabinoid receptor 2 [1]): 2180 nM

SMILES: N#Cc1ccccc1CSc1nnc2c(n1)[nH]c1cccc(Br)c12
Ki (Cannabinoid receptor 2 [5]): 22.5 nM | t1/2 (Liver): 5 min | EC50 (Cannabinoid receptor 2 [1]): 39 nM | Ki (Cannabinoid receptor 1 [6]): 3200 nM | EC50 (Cannabinoid receptor 1 [4]): 20000 nM

EC50 (Cannabinoid receptor 2 [1]): > 3000 nM
SMILES: N#Cc1ccccc1CSc1nnc2c(n1)[nH]c1c(Br)cccc12

SMILES: N#Cc1ccccc1CSc1nnc2c3ccccc3n(C(=O)c3ccc(OC(F)(F)F)cc3)c2n1
Ki (Cannabinoid receptor 2 [5]): 380 nM | EC50 (Cannabinoid receptor 2 [1]): 73 nM | Ki (Cannabinoid receptor 1 [6]): > 60000 nM

EC50 (Cannabinoid receptor 2 [1]): > 3000 nM
SMILES: Fc1ccc(CSc2nnc3c(n2)[nH]c2ccccc23)cc1

SMILES: COC(=O)CCCC(=O)n1c2ccccc2c2nnc(SCc3ccccc3C#N)nc21
solubility kinetic [7]: 3.75 µM (≈ 1.67 µg/mL) | EC50 (Cannabinoid receptor 2 [1]): 42 nM

SMILES: N#Cc1ccccc1CSc1nnc2c3ccccc3n(C(=O)c3cccc(C(F)(F)F)c3)c2n1
EC50 (Cannabinoid receptor 2 [1]): 27 nM

SMILES: N#Cc1ccccc1CSc1nnc2c(n1)[nH]c1ccccc12
solubility kinetic [7]: 3.75 µM (≈ 1.19 µg/mL) | Ki (Cannabinoid receptor 2 [5]): 355 nM | t1/2 (Liver): 46 min | EC50 (Cannabinoid receptor 2 [1]): 112 nM | Ki (Cannabinoid receptor 1 [6]): > 60000 nM | EC50 (Cannabinoid receptor 1 [4]): > 30000 nM

Activity (Cannabinoid receptor 2 [2]): 111% | Activity (Cannabinoid receptor 2 [3]): 98.4%
SMILES: CCC1(C)Cc2c(sc3nc(SCCC(C)C)nc(N)c23)CO1 (stereo not drawn)

Activity (Cannabinoid receptor 2 [2]): 76.7% | Activity (Cannabinoid receptor 2 [3]): 85.3%
SMILES: CC(C)CCSc1nc(N)c2c3c(sc2n1)COC(C)(C)C3

SMILES: O=[N+]([O-])c1ccccc1CSc1nnc2c(n1)[nH]c1cccc(Br)c12
EC50 (Cannabinoid receptor 2 [1]): 37 nM

SMILES: COc1ccc(C(=O)n2c3ccccc3c3nnc(SCc4ccccc4C#N)nc32)cc1OC
EC50 (Cannabinoid receptor 2 [1]): 160 nM

SMILES: CCCCCCCC1C(=O)NC(=S)N(c2ccccc2)C1=O (stereo not drawn)
Activity (Cannabinoid receptor 2 [2]): 111% | Activity (Cannabinoid receptor 2 [3]): 98.1%

SMILES: N#Cc1ccccc1CSc1nnc2c(n1)[nH]c1cccc(C3CC3)c12
EC50 (Cannabinoid receptor 2 [1]): 231 nM

SMILES: CCCCn1c2ccccc2c2nnc(SCc3ccccc3C#N)nc21
t1/2 (Liver): < 5 min | EC50 (Cannabinoid receptor 2 [1]): 106 nM

SMILES: O=C(c1ccccc1)n1c2ccccc2c2nnc(SCc3ccccc3[N+](=O)[O-])nc21
Ki (Cannabinoid receptor 2 [5]): 235 nM | EC50 (Cannabinoid receptor 2 [1]): 75 nM | Ki (Cannabinoid receptor 1 [6]): > 60000 nM

SMILES: Cc1ccccc1-c1cccc2[nH]c3nc(SCc4ccccc4C#N)nnc3c12
EC50 (Cannabinoid receptor 2 [1]): 4300 nM

Activity (Cannabinoid receptor 2 [2]): 93.5% | Activity (Cannabinoid receptor 2 [3]): 61.6%
SMILES: CCCCSc1nnc(-c2ccccc2N)c(O)n1

SMILES: N#Cc1ccccc1CSc1nnc2c3ccccc3n(C(=O)c3ccc(F)cc3)c2n1
EC50 (Cannabinoid receptor 2 [1]): 57 nM

EC50 (Cannabinoid receptor 2 [1]): > 3000 nM
SMILES: N#Cc1ccccc1CSc1nnc2c3ccccc3n(C(=O)OCc3ccccc3)c2n1
